Assay [1] in a line: Her2 expression decrease, cell viability multiplex – SKBR3 breast tumor cells, AlphaScreen, ATP viability, primary screen (AID 461).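 On Her2 level: lower value means less Her2 protein in the cells.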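 On viability: percent of carrier control wells set as 100% viability.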 Particulars: SKBR3 Her2 protein level, 18-24 h, measured here: SKBR3 viability, ATP luminescence, at 10 µM. (In general: Alpha assays give light when donor and acceptor beads are brought close together.)
Assay [2] addresses Receptor tyrosine-protein kinase erbB-2 (Homo sapiens) (UniProt P04626). The assay is described as above. The following applies: 18-24 h, at 10 µM, stronger effect = lower value.
A short description of assay [3]: reduced viability of SK-BR-3 breast cancer cells – cell-based, 24 h, human, pilot screen (AID 572;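 active means viability at or below 10% of carrier control in both of two separate runs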;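 further: compound exposure lasted between 18 and 24 h rather than exactly 24 h; 100% = carrier-treated control wells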). Particulars: SK-BR-3 viability, CellTiter-Glo luminescence, at 10 µM, stronger effect = lower value. On the technique in general: Cellular ATP, detected with luciferase, serves as a proxy for viable cell number.
A short description of assay [4]: HUVEC growth inhibition – cell-based, human, primary screen (AID 575;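 active means viability at or below 30% in both replicate assays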;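 further: 100% = median of untreated cell wells with 0.1% DMSO on each plate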). The following applies: HUVEC proliferation, CellTiter-Glo luminescence, 72 h; at 10 µM; stronger effect = lower value. Put shortly:
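material = primary HUVEC, no more than 12 passages | input = 1250 cells per well | controls = vehicle and MePR control wells | measured by = CTG luminescence | times = 72 h compound incubation | format = collagen-coated 384-well format | read-out = % viability vs DMSO wells | doses = single 10 µM dose, 0.1% DMSO, from 5x medium stock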

The nature of assay [5]: H69AR cell proliferation blockers – human, duplicate replicates, primary screen (AID 580;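 active means viability at or under a set limit in both replicates, limit being median viability minus 3 SD, cut at about 48% in these data, passing the limit was not always enough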;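 further: 100% = mean luminescence of untreated wells and 0% = no signal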). The following applies: H69AR lung tumor cells viability, ATP luminescence, 72 h; at 10 µM; stronger effect = lower value.
Assay [6] is described as follows: MRP1 drug-resistance reversers in H69AR cells – cell-based, doxorubicin co-treatment, pilot screen (AID 601;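 active means viability loss from added drug above about 55%, and viability with drug at most 40%, in both replicates, limit read from the data, passing the limit was not always enough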). The following applies: CellTiter-Glo, 72 h, at 10 µM; for differential viability (reversal): stronger effect = higher value.
Assay [7] is described as follows: yeast transport mutant growth inhibition pilot in 384-well plates, post-Golgi transport modulator project (AID 636; in the data active means inhibition above about 31%). Particulars: absorbance 615 nm, about 18 h, stronger effect = higher value.
Assay [8] in a line: growth suppression of yeast trafficking mutant, preliminary HTS, modulators of trafficking downstream of Golgi apparatus project, 1536-format plate, OD 615 nm (AID 637; in the data active means inhibition above about 30%). The following applies: yeast transport mutant growth, absorbance 615 nm, 18 h; stronger effect = higher value.
The mark [9] stands for this setting: H69AR cells + 2 uM doxorubicin, measured here: viability with 2 uM doxorubicin, stronger effect = lower value.
[10] abbreviates: H69AR cells, compound alone cytotoxicity.

Broadly, the viability is a read-out of living cells in per cent, often relative to untreated cells. By inhibition is commonly meant the change of the read-out against control, counted positive when it falls.

Structures are written as SMILES. The source made the active and inactive calls.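 How the source made its calls, unless noted: active means Her2 level under about 52% in both replicate screens, with viability over 70% of control (limit read from the data); inconclusive means Her2 under the limit in one screen only, or viability under 70%; inactive means Her2 level above the set limit.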

Sequence of Receptor tyrosine-protein kinase erbB-2 (Homo sapiens) (P04626 whole entry, looked up): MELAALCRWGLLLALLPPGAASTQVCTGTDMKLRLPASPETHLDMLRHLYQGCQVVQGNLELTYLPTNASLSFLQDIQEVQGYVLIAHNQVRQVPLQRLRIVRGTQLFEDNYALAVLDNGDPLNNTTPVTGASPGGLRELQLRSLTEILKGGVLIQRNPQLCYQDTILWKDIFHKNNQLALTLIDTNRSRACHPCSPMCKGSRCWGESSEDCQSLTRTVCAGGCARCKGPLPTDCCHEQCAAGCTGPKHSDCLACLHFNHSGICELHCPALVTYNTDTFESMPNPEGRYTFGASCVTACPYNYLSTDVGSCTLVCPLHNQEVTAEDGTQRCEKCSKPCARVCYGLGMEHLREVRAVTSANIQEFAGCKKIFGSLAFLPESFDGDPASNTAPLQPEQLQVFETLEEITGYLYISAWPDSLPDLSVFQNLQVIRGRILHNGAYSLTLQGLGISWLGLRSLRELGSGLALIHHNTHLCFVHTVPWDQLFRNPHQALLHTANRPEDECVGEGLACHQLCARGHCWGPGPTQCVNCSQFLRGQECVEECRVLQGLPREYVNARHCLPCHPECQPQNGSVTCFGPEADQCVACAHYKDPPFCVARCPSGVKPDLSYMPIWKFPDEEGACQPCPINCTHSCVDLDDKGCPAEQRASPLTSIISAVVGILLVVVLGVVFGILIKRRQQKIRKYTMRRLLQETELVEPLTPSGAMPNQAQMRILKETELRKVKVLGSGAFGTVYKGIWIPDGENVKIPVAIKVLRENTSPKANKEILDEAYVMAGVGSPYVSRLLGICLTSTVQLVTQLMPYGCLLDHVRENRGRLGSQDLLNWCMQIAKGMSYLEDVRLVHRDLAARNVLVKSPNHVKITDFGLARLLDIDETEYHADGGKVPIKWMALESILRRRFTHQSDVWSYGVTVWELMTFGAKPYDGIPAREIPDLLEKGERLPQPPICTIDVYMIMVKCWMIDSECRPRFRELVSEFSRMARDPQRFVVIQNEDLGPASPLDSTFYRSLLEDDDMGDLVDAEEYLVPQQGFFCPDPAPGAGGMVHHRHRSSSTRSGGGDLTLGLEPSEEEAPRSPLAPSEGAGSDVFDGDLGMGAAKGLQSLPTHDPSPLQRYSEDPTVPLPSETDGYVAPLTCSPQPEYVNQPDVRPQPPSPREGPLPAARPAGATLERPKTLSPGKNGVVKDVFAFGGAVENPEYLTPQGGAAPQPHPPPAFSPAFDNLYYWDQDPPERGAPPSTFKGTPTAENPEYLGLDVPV

Consider `Cc1sc(NC(=O)CSc2nnc(COc3ccccc3)n2C)c(C#N)c1C`, for which the viability is 83% in assay [1]; 83% (inactive) in assay [3]; 72.2% (inactive) in assay [4]; 70.3% (inactive) in assay [5]; 73.3% in assay [6] (setting [9]); 70.3% in assay [6] (setting [10]). The Her2 level in assay [2] was 75.5% (inactive). Further, the differential viability (reversal) in assay [6] (H69AR cells + 2 uM doxorubicin) is -3.05% (inactive). Moreover, the inhibition was -1.3% (inactive) in assay [7] and -7.3% (inactive) in assay [8].

On to `CC(C)(C)C(=O)Cn1c[n+](N)cn1`, for which the viability in assay [1] is 103%; in assay [3], 103% (inactive); in assay [4] it was 86.1% (inactive); in assay [5] it was 96.9% (inactive); in assay [6] (setting [9]), 92.4%; in assay [6] (setting [10]), 96.9%. For the same molecule, the Her2 level in assay [2] is 86% (inactive). The differential viability (reversal) in assay [6] (H69AR cells + 2 uM doxorubicin) was 4.54% (inactive). For the same molecule, the inhibition in assay [7] is -4.67% (inactive); in assay [8], 0.49% (inactive).

Take `CCn1cc(C(C)NC(=O)COc2ccc(Cl)cc2C)c(C)n1` (stereo not given): the viability in assay [1] was 97%; in assay [3] it was 97% (inactive); in assay [4], 93.9% (inactive); in assay [5] it was 105% (inactive); in assay [6] (setting [9]), 91.3%; in assay [6] (setting [10]), 105%. For the same molecule, the Her2 level in assay [2] was 101% (inactive). Moreover, the differential viability (reversal) in assay [6] (H69AR cells + 2 uM doxorubicin) is 13.9% (inactive). The inhibition is -2.89% (inactive) in assay [7] and -4% (inactive) in assay [8].

As for `CSc1ccccc1NC(=O)c1c(Br)cnn1C`, the viability is 89.5% in assay [1]; 89.5% (inactive) in assay [3]; 79.2% (inactive) in assay [4]; 101% (inactive) in assay [5]; 94.2% in assay [6] (setting [9]); 101% in assay [6] (setting [10]). In assay [2], the Her2 level is 94.5% (inactive). In addition, the differential viability (reversal) in assay [6] (H69AR cells + 2 uM doxorubicin) was 6.58% (inactive). Further, the inhibition in assay [7] is -2.6% (inactive); in assay [8], -4.44% (inactive).

On to `COc1ccccc1N1CCN(c2nc3ccccc3nc2C(C#N)C(=O)OC(C)C)CC1` (stereo not given), for which the viability in assay [1] is 77%; in assay [3] it was 77% (inactive); in assay [4] it was 71.6% (inactive); in assay [5], 80.3% (inactive); in assay [6] (setting [9]) it was 77.2%; in assay [6] (setting [10]), 80.3%. The Her2 level in assay [2] is 112% (inactive). Moreover, the differential viability (reversal) in assay [6] (H69AR cells + 2 uM doxorubicin) was 3.12% (inactive). Moreover, the inhibition in assay [7] is 1.58% (inactive); in assay [8], -1.82% (inactive).

Consider `Cc1ccc(CSC2=NCCN2C(=O)c2ccco2)cc1`, for which the viability was 95.5% in assay [1]; 95.5% (inactive) in assay [3]; 92.8% (inactive) in assay [4]; 84.3% (inactive) in assay [5]; 81.5% in assay [6] (setting [9]); 84.3% in assay [6] (setting [10]). In addition, the Her2 level in assay [2] was 98% (inactive). Besides, in assay [6] (H69AR cells + 2 uM doxorubicin), the differential viability (reversal) was 2.8% (inactive). The inhibition was -3.85% (inactive) in assay [7] and 3.83% (inactive) in assay [8].

In the case of `O=c1c2ccccc2nc(SCc2cccc(F)c2)n1Cc1ccco1`, the viability is 104% in assay [1]; 104% (inactive) in assay [3]; 87.6% (inactive) in assay [4]; 84.2% (inactive) in assay [5]; 82.8% in assay [6] (setting [9]); 84.2% in assay [6] (setting [10]). The Her2 level in assay [2] is 97.5% (inactive). Further, the differential viability (reversal) in assay [6] (H69AR cells + 2 uM doxorubicin) is 1.36% (inactive). The inhibition was -5.33% (inactive) in assay [7] and -0.63% (inactive) in assay [8].

`CC(C)[C@H](NC(=O)[C@@H]1CSCN1C(=O)OC(C)(C)C)C(=O)NCC1CCC(C(=O)O)CC1` (stereo not given in full): the viability in assay [1] was 105%; in assay [3], 105% (inactive); in assay [4], 113% (inactive); in assay [5] it was 102% (inactive); in assay [6] (setting [9]), 99.3%; in assay [6] (setting [10]) it was 102%. In addition, the Her2 level in assay [2] was 104% (inactive). Also, in assay [6] (H69AR cells + 2 uM doxorubicin), the differential viability (reversal) was 2.67% (inactive). Besides, the values for the inhibition in assay [7] and in assay [8] were -3.33% (inactive) and -3.23% (inactive), respectively.

For the molecule `COc1ccc(S(=O)(=O)N2CCC(C(=O)c3ccc4c(c3)OCCO4)CC2)cc1`, the viability in assay [1] is 88.5%; in assay [3] it was 88.5% (inactive); in assay [4], 61.7% (inactive); in assay [5], 91.5% (inactive); in assay [6] (setting [9]) it was 84%; in assay [6] (setting [10]), 91.5%. Moreover, the Her2 level in assay [2] was 108% (inactive). The differential viability (reversal) in assay [6] (H69AR cells + 2 uM doxorubicin) was 7.49% (inactive). Also, the inhibition is -1.95% (inactive) in assay [7] and -8.69% (inactive) in assay [8].

As to `CCSc1nncn1/N=C/c1ccc(OC)c(OC)c1`, the viability is 84% in assay [1]; 84% (inactive) in assay [3]; 91.8% (inactive) in assay [4]; 91.6% (inactive) in assay [5]; 95% in assay [6] (setting [9]); 91.6% in assay [6] (setting [10]). Also, the Her2 level in assay [2] was 124% (inactive). In assay [6] (H69AR cells + 2 uM doxorubicin), the differential viability (reversal) is -3.4% (inactive). Besides, the inhibition in assay [7] was -0.9% (inactive); in assay [8] it was -7.5% (inactive).

As to `COCCNC(=O)c1cc2c(-c3ccccc3F)nn(C)c2s1`, the viability in assay [1] is 109%; in assay [3] it was 109% (inactive); in assay [4], 60.9% (inactive); in assay [5], 93.9% (inactive); in assay [6] (setting [9]), 69.3%; in assay [6] (setting [10]), 93.9%. In addition, the Her2 level in assay [2] is 74% (inactive). Besides, in assay [6] (H69AR cells + 2 uM doxorubicin), the differential viability (reversal) was 24.6% (inactive). Also, the figures for the inhibition in assay [7] and in assay [8] were -6.53% (inactive) and -2.42% (inactive), respectively.

As to `COc1cccc(S(=O)(=O)Nc2cccnc2)c1`, the viability was 98% in assay [1]; 98% (inactive) in assay [3]; 88.2% (inactive) in assay [4]; 103% (inactive) in assay [5]; 90.3% in assay [6] (setting [9]); 103% in assay [6] (setting [10]). Moreover, the Her2 level in assay [2] is 107% (inactive). In addition, the differential viability (reversal) in assay [6] (H69AR cells + 2 uM doxorubicin) is 12.3% (inactive). Moreover, the inhibition in assay [7] is -0.4% (inactive); in assay [8], -3.71% (inactive).

Turning to `CCOC(=O)N1CCN(C(=O)c2ccc3c(=O)n(CCc4ccccc4)c(=O)[nH]c3c2)CC1`, the viability is 98.5% in assay [1]; 98.5% (inactive) in assay [3]; 77.1% (inactive) in assay [4]; 85.6% (inactive) in assay [5]; 55.6% in assay [6] (setting [9]); 85.6% in assay [6] (setting [10]). Besides, the Her2 level in assay [2] was 108% (inactive). Moreover, the differential viability (reversal) in assay [6] (H69AR cells + 2 uM doxorubicin) is 30% (inactive). For the same molecule, the inhibition was -1.49% (inactive) in assay [7] and 14.8% (inactive) in assay [8].

Take `C=CCNS(=O)(=O)c1ccc2nsnc2c1`: the viability in assay [1] is 102%; in assay [3], 102% (inactive); in assay [4], 87.8% (inactive); in assay [5] it was 100% (inactive); in assay [6] (setting [9]) it was 102%; in assay [6] (setting [10]), 100%. In assay [2], the Her2 level is 109% (inactive). Moreover, the differential viability (reversal) in assay [6] (H69AR cells + 2 uM doxorubicin) was -1.67% (inactive). Further, the figures for the inhibition in assay [7] and in assay [8] were 0.27% (inactive) and -2.1% (inactive), respectively.

With `CSCCC(NC(=O)c1ccco1)C(=O)O` (stereo not given), the viability in assay [1] is 97.5%; in assay [3], 97.5% (inactive); in assay [4], 112% (inactive); in assay [5], 91.8% (inactive); in assay [6] (setting [9]) it was 91%; in assay [6] (setting [10]), 91.8%. Besides, the Her2 level in assay [2] is 110% (inactive). Also, the differential viability (reversal) in assay [6] (H69AR cells + 2 uM doxorubicin) is 0.86% (inactive). For the same molecule, the inhibition in assay [7] was -0.93% (inactive); in assay [8], 15% (inactive).

Regarding `Cc1ccc(CSC2=NCCN2C(=O)C2CC2)cc1`, the viability in assay [1] is 100%; in assay [3] it was 100% (inactive); in assay [4] it was 83.3% (inactive); in assay [5], 97% (inactive); in assay [6] (setting [9]), 86.3%; in assay [6] (setting [10]) it was 97%. For the same molecule, the Her2 level in assay [2] is 88% (inactive). In assay [6] (H69AR cells + 2 uM doxorubicin), the differential viability (reversal) is 10.7% (inactive). The results for the inhibition in assay [7] and in assay [8] were -8.11% (inactive) and 8.57% (inactive), respectively.

The values are drawn from PubChem BioAssay.
